Where two headings read alike, the source gives them in different places.
Tests used:
PSMA [1] = target: T1, PSMA (Homo sapiens, UniProt Q04609); conditions: for comparison; cited from earlier work
PSMA [2] = target: T1, PSMA; experiment: PSMA inhibition assay; assay type: biochemical; conditions: LNCaP cell lysates, 4 μM NAAG
Method in brief: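 PSMA source: LNCaP cell lysate. Test compound (0.01 nM–100 μM) incubated with 4 μM NAAG, 37 °C, 2 h. Released glutamate detected with Amplex Red glutamic acid working solution, 37 °C, 60 min; fluorescence ex 490/em 642 nm. IC50 from semilog inhibition curves, then Ki by Cheng–Prusoff. Triplicates; whole inhibition study repeated at least once.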

kidneys = experiment: Radiation dosimetry; assay type: in vivo, NOD-SCID mice
[3] = Octanol-water partition coefficient; assay type: physicochemical; conditions: pH 7.4
[4] = tested on: PSMA^+ PC3 PIP and PSMA^− PC3 flu xenografts; experiment: Small animal PET imaging; assay type: in vivo, NOD-SCID mice
Method in brief: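 Male NOD-SCID mice given 1 × 106 PSMA+ PC3 PIP and PSMA− PC3 flu cells s.c. in opposite flanks, cells trypsinized at 80–90% confluence into HBSS. Imaged at 3–5 mm tumors after i.v. 0.36 mCi (13.3 MBq) radiotracer in 0.2 mL PBS under isoflurane/oxygen. PET/CT at 30, 60, 120 min; 10 min per bed, 20 min total; 250–700 keV; FORE/2D-OSEM, decay/dead-time/scatter corrected.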

T1 sequence (Q04609 whole entry): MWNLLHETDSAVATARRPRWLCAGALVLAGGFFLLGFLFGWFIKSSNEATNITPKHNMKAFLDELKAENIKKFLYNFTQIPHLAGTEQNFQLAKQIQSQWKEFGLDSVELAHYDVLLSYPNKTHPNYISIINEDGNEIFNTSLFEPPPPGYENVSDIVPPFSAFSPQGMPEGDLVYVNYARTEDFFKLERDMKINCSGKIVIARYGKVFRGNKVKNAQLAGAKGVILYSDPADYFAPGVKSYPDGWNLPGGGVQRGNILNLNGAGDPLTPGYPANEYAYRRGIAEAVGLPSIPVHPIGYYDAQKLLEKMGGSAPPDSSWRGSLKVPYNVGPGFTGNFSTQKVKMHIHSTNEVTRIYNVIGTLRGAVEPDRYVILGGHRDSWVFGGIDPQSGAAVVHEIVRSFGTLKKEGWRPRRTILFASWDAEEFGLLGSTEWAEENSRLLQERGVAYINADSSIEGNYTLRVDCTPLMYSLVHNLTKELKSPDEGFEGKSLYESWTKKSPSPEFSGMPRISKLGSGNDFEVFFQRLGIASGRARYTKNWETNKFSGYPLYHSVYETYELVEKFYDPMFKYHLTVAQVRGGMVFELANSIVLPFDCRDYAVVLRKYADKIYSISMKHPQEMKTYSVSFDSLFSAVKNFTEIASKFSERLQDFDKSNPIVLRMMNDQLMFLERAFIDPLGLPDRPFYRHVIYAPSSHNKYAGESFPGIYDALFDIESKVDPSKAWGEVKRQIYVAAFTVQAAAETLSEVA

O=C(O)CCC(NC(=O)NC(CCCCNC(=O)c1ccc(F)cc1)C(=O)O)C(=O)O (stereo not shown) [DCFBzL]
Ki (PSMA [1]): 0.19 nM

O=C(O)CCC(NC(=O)NC(CCCCNC(=O)CCc1cn(CCF)nn1)C(=O)O)C(=O)O (stereo not shown) [YC-88, 2-[3-(1-Carboxy-5-{3-[1-(2-fluoroethyl)-1 H-1,2,3-tria-zol-yl]propanamido}pentyl)ureido]pentanedioic Acid]
Ki (PSMA [2]; 37 °C, 2 h, Cheng–Prusoff conversion): 12.9 nM
Ki (PSMA [2]; read-out: Ki 95% confidence intervals): 8.7 to 19.1 nM

O=C(O)CCC(NC(=O)NC(CCCCNC(=O)c1ccc([18F])nc1)C(=O)O)C(=O)O (stereo not shown) [[^18F]DCFPyL, 2-(3-{1-carboxy-5-[(6-[^18F]fluoropyridine-3-carbonyl)-amino]-pentyl}-ureido)-pentanedioic acid, reference compound]
AUC (kidneys; male, NOD-SCID, mouse, in vivo): 340.74 % ID/g-h
biological half-life (kidneys; male, NOD-SCID, mouse, in vivo): 1.20 h
logP [3]: -3.27

O=C(O)CCC(NC(=O)NC(CCCCNC(=O)CCc1cn(CC[18F])nn1)C(=O)O)C(=O)O (stereo not shown) [[^18F]YC-88, 2-[3-(1-carboxy-5-{3-[1-(2-[^18F]fluoroethyl)-1H-1,2,3-triazol-yl]propanamido}pentyl)ureido]-pentanedioic acid]
AUC (kidneys; kidneys): 70.7 % ID/g-h
AUC ratio (agent/YC-88) (kidneys; kidneys): 1
kidney absorbed dose, decrease compared to [^18F]DCFPyL (kidneys; kidneys): ~5 fold
biological half-life (kidneys; kidneys, single exponential fit of % ID/g data): 1.52 h
logP ([3]; 1-octanol and PBS): −3.91
uptake in normal tissues on PET images ([4]; 30, 60, 120 min postinjection): extremely low uptake
PSMA^+ PC3 PIP tumor uptake on PET images ([4]; as early as 30 min postinjection, 0.36 mCi i.v.): Intense
